These results are taken from ChEMBL document CHEMBL4513216, “Probing the Open Global Health Chemical Diversity Library for Multistage-Active Starting Points for Next-Generation Antimalarials” (ACS Infect Dis, 2020).

The nature of the data set: Toxicity liver stage against HepG2, at 10uM. Conditions: human, HepG2-A16-CD81EGFP cells; read-out: INHIBITION
Type of data set: cell-based. Also noted: test concentration 10 uM, cell line HepG2-A16-CD81EGFP. The method, boiled down:
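Uninfected HepG2-A16-CD81EGFP cells, 3 × 10^3 per well, 1536-well, plated on prespotted compound at 10 μM final, parasite-free screening media added to match infected plates; puromycin 10 μM positive, DMSO 0.5% negative; run in parallel with 48 h PbLuc assay at 37 °C, 5% CO2; viability by CellTiter-Glo luminescence, normalized to controls.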
In the case of `O=c1[nH]c(NCCO)nc2c1C1(CCCC1)Cc1ccccc1-2`, the cytotoxicity at 10 µM turned out to be 8.13%.

With `Cn1c(CN2CCCCCC2)cc(=O)c(O)c1CN1CCCC1`, the cytotoxicity at 10 µM was determined as 13.9%.

Take `Cc1nn(C)c(C)c1S(=O)(=O)NCCn1ccc(-c2cccs2)n1`: the cytotoxicity at 10 µM is -3.53%.

`CNC(=O)NC1CC2(CCNCC2)c2ccc(C)cc21` (configuration not stated): the cytotoxicity at 10 µM is -4.97%.

Consider `O=C(c1ccnnc1)N1CC[C@H]2[C@H]1CCN2S(=O)(=O)C1CC1`, for which the cytotoxicity at 10 µM is -143%.

On to `CCS(=O)(=O)N1CCCC2(CCCN2C(=O)c2cn(C)cn2)C1` (configuration not stated), for which the cytotoxicity at 10 µM is 8.16%.

Regarding `COCC(=O)N1CCC2(CC(=O)N(c3cccc(F)c3)C2)C1` (configuration not stated), the cytotoxicity at 10 µM is -156%.

Consider `Cn1cc(C2CC(=O)NC23CCN(C(=O)NC2CC2)CC3)cn1` (configuration not stated), for which the cytotoxicity at 10 µM was found to be 4.97%.

`CC(C)NC(=O)c1cc2c([nH]c1=O)CC(c1cccs1)CC2=O` (configuration not stated): the cytotoxicity at 10 µM is -3.01%.

On to `CC(C)OCCCNC(=O)CN(c1ccc(F)c(F)c1)S(C)(=O)=O`, for which the cytotoxicity at 10 µM was found to be 9.96%.

Take `Cc1nn(C)c2c(NCCCn3cccn3)nc(C(C)C)nc12`: the cytotoxicity at 10 µM amounted to 6.67%.

On to `Cc1nn(C)c(C)c1C(=O)NN1CCOCC1`, for which the cytotoxicity at 10 µM was 7.83%.

For the molecule `NC(=O)c1cc2c(nc1N)CCN(C(=O)C1CCCCC1)C2`, the cytotoxicity at 10 µM was -21.8%.

Take `O[C@H]1CN(CCOc2ccc(F)cc2)CC[C@@]12CCCO2`: the cytotoxicity at 10 µM was -28.8%.

`Cc1occc1-c1nc(NC2CCCC2)ncc1-c1ccccn1`: the cytotoxicity at 10 µM was -20.9%.

As to `COCc1cc(O)nc(C2CCCN(Cc3ccc(OC)cc3)C2)n1` (configuration not stated), the cytotoxicity at 10 µM was -1.25%.

Regarding `CN(C)S(=O)(=O)NC(=O)CC(c1ccccc1)C(F)(F)F` (configuration not stated), the cytotoxicity at 10 µM is -39.5%.

As for `CCNC(=O)c1cnc(Sc2nccn2C)c(Cl)c1`, the cytotoxicity at 10 µM is -49.2%.

Regarding `COCCNc1nc(-c2ccc(S(=O)(=O)N3CCCCCC3)cc2)cs1`, the cytotoxicity at 10 µM is -32.7%.

`Cc1c(NCc2ccccc2C#N)cccc1-n1cnnn1`: the cytotoxicity at 10 µM is 15.4%.

On to `CC(C)CC(=O)N(C)Cc1nc(C(F)(F)F)cs1`, for which the cytotoxicity at 10 µM is 8.32%.

Turning to `CC(C)NC(=O)CCNC(=O)CCc1cc(Cl)cs1`, the cytotoxicity at 10 µM was -2.59%.

As to `Cc1noc(C)c1CN(C)C(=O)c1nc(N2CCCC2)ncc1Cl`, the cytotoxicity at 10 µM was -41.6%.

For `CN(C)C(CNC(=O)CCNC(=O)OCC(F)(F)F)c1ccsc1` (configuration not stated), the cytotoxicity at 10 µM is -45.2%.

In the case of `Cc1nn(C)c(C)c1C1COCCN1C(=O)CC(C)(C)C` (configuration not stated), the cytotoxicity at 10 µM is -5.07%.

As for `Cc1nc2c(C#N)cnn2c(C)c1CCC(=O)N(C)C(C)C(C)C` (configuration not stated), the cytotoxicity at 10 µM was -43.7%.

As to `COc1cccnc1NC(=O)c1ccc(COCC(F)(F)F)cc1`, the cytotoxicity at 10 µM was -2.4%.

For the molecule `NC(=O)NC(=O)CCN1CCN(CC2CC2)c2ccccc21`, the cytotoxicity at 10 µM is 17.9%.

`CCOc1ccc(CNC(=O)N(C)CC(C)(C)O)cc1C`: the cytotoxicity at 10 µM stood at 4.3%.

For the molecule `Cc1cnc(CN2CCC(N(C)Cc3nnc(C)n3C)C2)cn1` (configuration not stated), the cytotoxicity at 10 µM was -10.7%.

In the case of `O=C(C1SCCc2sccc21)N1CCCCC1` (configuration not stated), the cytotoxicity at 10 µM was found to be 9.78%.

Take `CC1CCN(CCCNC(=O)Nc2cc3c(cc2Br)OCCO3)CC1`: the cytotoxicity at 10 µM is -3.11%.

For the molecule `CN1CCN(Cc2ccccc2CNC(=O)c2cc(Cl)ccc2F)CC1`, the cytotoxicity at 10 µM is 9.61%.

As for `CC(C)c1cccc(S(=O)(=O)NCCCN2CCC(O)CC2)c1`, the cytotoxicity at 10 µM was 12.9%.

Take `COc1ccc(N(C(=O)c2cnc(C)cn2)C(C)C)cc1F`: the cytotoxicity at 10 µM was -2.96%.

`CC(C)N1CCC(Nc2ccn(CCC#N)n2)C1=O` (configuration not stated): the cytotoxicity at 10 µM stood at 15.7%.

With `O=C(COc1ccccc1)N(Cc1ccncc1)C1CC1`, the cytotoxicity at 10 µM was -46.1%.

Consider `CCOc1cccc(CNC(=O)CN2CCC3(CCOC3)C2)c1` (configuration not stated), for which the cytotoxicity at 10 µM is -42.1%.

Consider `CCN(C(=O)CN1CCCC1c1cc(C)no1)c1ccccc1C` (configuration not stated), for which the cytotoxicity at 10 µM was -0.264%.

For the molecule `CC(C)COCCC(=O)NS(=O)(=O)c1ccc(Cl)s1`, the cytotoxicity at 10 µM was -21.6%.

On to `Cc1noc(C)c1CN1CCN(c2ccnc(-c3ccccc3)n2)CC1`, for which the cytotoxicity at 10 µM was 6%.

Consider `COc1ccc2cc(CNc3c(C)nn(C(C)C)c3C)ccc2c1`, for which the cytotoxicity at 10 µM was -56.6%.

Take `c1coc(CNCC2Cn3nncc3CO2)c1` (configuration not stated): the cytotoxicity at 10 µM is -92.5%.

As for `O=C(CC(F)(F)F)N1C[C@H]2CCN[C@H]2C1`, the cytotoxicity at 10 µM stood at 2.95%.

Consider `COCc1cnc2n1CCN(C(=O)c1cc3ccccc3o1)C2C` (configuration not stated), for which the cytotoxicity at 10 µM was -105%.

Turning to `Cc1[nH]c2ccccc2c1-c1ccnc(NCCN2CCOCC2)n1`, the cytotoxicity at 10 µM was 7.12%.

With `CC(C)[C@@H]1CN(C(=O)NCc2ccco2)C[C@H]1NS(=O)(=O)N(C)C`, the cytotoxicity at 10 µM was determined as 6.14%.

For `Cc1cc(C)nc(NC2CC(=O)N(C)C2)n1` (configuration not stated), the cytotoxicity at 10 µM is 8.61%.

`CN1CCN([C@@H]2CCN(CC3=Cc4cc(Cl)ccc4OC3)C[C@H]2O)CC1`: the cytotoxicity at 10 µM was -5.87%.

As for `Cc1ccc(CNC(=O)c2cc(Cn3ccnc3C(C)C)[nH]n2)o1`, the cytotoxicity at 10 µM amounted to 3.42%.

On to `Cn1ncc2c(NC3CCCN(C(=O)C4CC4)C3)nc(C(C)(C)C)nc21` (configuration not stated), for which the cytotoxicity at 10 µM stood at 12%.

Turning to `Cc1nc(CN2CCCC(CCc3cccc(C(F)(F)F)c3)C2)co1` (configuration not stated), the cytotoxicity at 10 µM is -0.0825%.

Consider `Cc1cc(-n2cccn2)ccc1CN1CCOCC(CN(C)C)C1` (configuration not stated), for which the cytotoxicity at 10 µM is -38.2%.

Consider `CCn1cc(CN2CCC(NS(C)(=O)=O)CC2)cc1C#N`, for which the cytotoxicity at 10 µM is -4.18%.

As to `OCCC1CN(c2ncnc3[nH]cnc23)CCN1Cc1ccccc1` (configuration not stated), the cytotoxicity at 10 µM came to 11.9%.

Regarding `Cc1cccc(N2CCC(N3CCCC4(CNC(=O)O4)C3)CC2)c1C` (configuration not stated), the cytotoxicity at 10 µM was -6.67%.

On to `O=C(C1CCC1)N1CCC(C(=O)N2CCC(c3ccc(F)cc3)C2)CC1` (configuration not stated), for which the cytotoxicity at 10 µM is -39.8%.

Turning to `Cc1ncc2c(c1CNC(=O)C1(c3ccc(F)cc3)CC1)CCNC2`, the cytotoxicity at 10 µM was -46.6%.

Turning to `COCCC1(C(=O)O)CCN(c2cc(C)c3ccccc3n2)CC1`, the cytotoxicity at 10 µM is -41.6%.

Consider `CCc1ccc(CN2CCN(c3ccc(C#N)cc3)C(=O)C2)nc1`, for which the cytotoxicity at 10 µM was -1.32%.

With `Cc1ccccc1N1CCN(c2ccncn2)C(C)C1` (configuration not stated), the cytotoxicity at 10 µM turned out to be 22.6%.

Turning to `CN(Cc1n[nH]c2c1CCCC2)c1nc(C2CC2)nc2c1CCNCC2`, the cytotoxicity at 10 µM was -10.3%.

`CCc1nc(N)nc(NCCC(=O)N2CCCC2)c1C`: the cytotoxicity at 10 µM is -42.5%.

Consider `CCOC(=O)C1(CCOC)CCCN(Cc2nccn2CC)C1` (configuration not stated), for which the cytotoxicity at 10 µM amounted to 10.8%.

In the case of `COc1ccc(C(=O)C2CCCN(c3cc(C#N)ccn3)C2)cc1F` (configuration not stated), the cytotoxicity at 10 µM is -0.0739%.

With `CNC(=O)c1cn2cc(-c3ccccc3Cl)n(CC=C(C)C)c(=O)c2n1`, the cytotoxicity at 10 µM was -7.05%.

For the molecule `CCN(CCn1cccn1)Cc1nc(-c2ccc(F)cc2)oc1C`, the cytotoxicity at 10 µM was determined as 1.07%.

`CC(C)NC(=O)c1nc(Cn2c(C(F)F)nc3ccccc32)no1`: the cytotoxicity at 10 µM was found to be 9.34%.

`Cc1ccc(C)c(NC(=O)c2coc(C)n2)c1`: the cytotoxicity at 10 µM is -5.97%.

For the molecule `O=C1CC(NCc2ccncc2)CN1Cc1cccc(F)c1` (configuration not stated), the cytotoxicity at 10 µM is -7.12%.

Turning to `COc1ccc(C2(NC(=O)CCn3cncn3)CCCCC2)cc1`, the cytotoxicity at 10 µM was -3.12%.

As for `COc1cccc(N2CCN(CC(O)c3cc(C)sc3C)CC2)c1` (configuration not stated), the cytotoxicity at 10 µM came to 2.24%.

Regarding `Cc1nc(C)n(CC2CCCN2Cc2ncc(C(C)(C)C)o2)n1` (configuration not stated), the cytotoxicity at 10 µM is -5.53%.

For the molecule `N#Cc1cccc(C(=O)N2CCN(c3ncccn3)CC2)c1`, the cytotoxicity at 10 µM was -0.0581%.

As for `O=C(CCCn1cncn1)NC1CCc2nccn2C1` (configuration not stated), the cytotoxicity at 10 µM was 2.03%.

On to `Cc1cc(CN2CCN(CC(O)c3ccc(C)c(C)c3)CC2)no1` (configuration not stated), for which the cytotoxicity at 10 µM is -2.96%.

For the molecule `Cc1ncsc1C(=O)NC1CCN(Cc2ccc(C(F)(F)F)cc2)CC1`, the cytotoxicity at 10 µM came to 15.5%.

Consider `CCOc1ccccc1CNC(=O)N1CCC(n2cncn2)CC1`, for which the cytotoxicity at 10 µM is -0.819%.

Turning to `CC(NC(=O)Nc1cccnc1N1CCCC1)c1ccn(C)c1` (configuration not stated), the cytotoxicity at 10 µM was -24.6%.

For the molecule `Cc1ncsc1C(=O)NCCSCc1cccs1`, the cytotoxicity at 10 µM is -2.11%.

As to `Cc1cnn(CCC(=O)N2CCN(c3nc(C)cs3)CC2)c1`, the cytotoxicity at 10 µM is -11.9%.

Consider `CN(Cc1cccs1)C(=O)CS(=O)(=O)Cc1ccc(Cl)c(Cl)c1`, for which the cytotoxicity at 10 µM amounted to 0.866%.

Consider `Cc1ccc([C@]2(O)CC[C@H]3CN(Cc4cccc(Cl)c4Cl)C[C@H]32)nc1`, for which the cytotoxicity at 10 µM is 9.42%.

`Cc1ccc(N2C[C@H]3CCC[C@@H](CN4CCOCC4)[C@H]3C2)nn1`: the cytotoxicity at 10 µM was found to be 10.7%.

In the case of `Cc1ccsc1C(=O)N1CCc2ncc(CN(C)C)n2CC1`, the cytotoxicity at 10 µM is -101%.

Regarding `Cn1cc(CN2CCn3cc(CNC(=O)c4cccn4C)nc3C2)cn1`, the cytotoxicity at 10 µM came to 1.85%.

On to `COCCN1CCN(C(=O)N2CCCC2)Cc2ccc(C)nc21`, for which the cytotoxicity at 10 µM was -65.5%.

Regarding `Clc1ccc(COCC2CCN(Cc3ccccn3)CC2)cc1`, the cytotoxicity at 10 µM worked out at 4.94%.

Turning to `CC1COC2(CCN(C(=O)Cc3ccncc3)CC2)C1` (configuration not stated), the cytotoxicity at 10 µM was -105%.

With `Cn1cc(CN2CC[C@H]3O[C@@H](C(=O)NC4CC4)CC[C@H]32)cn1`, the cytotoxicity at 10 µM is -1.55%.

Turning to `COc1ccc(C[C@H]2CN(Cc3ccoc3)CC[C@H]2OC)cc1`, the cytotoxicity at 10 µM is 8.44%.

Turning to `c1cncc(COCc2n[nH]c3c2CN(Cc2ccco2)C3)c1`, the cytotoxicity at 10 µM amounted to 9.01%.

On to `CCC1=N[C@@]2(CC[C@@H]3CN(Cc4ccc(F)cc4)C[C@@H]32)C(=O)N1C`, for which the cytotoxicity at 10 µM was -106%.

Regarding `O=C(c1cocn1)N1C[C@@H]2CN(Cc3ccco3)CCO[C@@H]2C1`, the cytotoxicity at 10 µM worked out at 5.24%.

As to `CC(C)n1nc(CN2CCOCC2)c2c1CN(C(=O)c1ccno1)C2`, the cytotoxicity at 10 µM was determined as 2.62%.

For `CC(=O)N1CCCC1c1nnn2cc(-c3ccncc3)ccc12` (configuration not stated), the cytotoxicity at 10 µM turned out to be 7.28%.

As for `c1ccc(CN2CCCC3(CCN(CC4CCCO4)CC3)C2)nc1` (configuration not stated), the cytotoxicity at 10 µM is -115%.
